The list is not random: actives were taken first. Their share in the collection is about 2.1%.
FGF22 binding: FGF22 (human) thermal shift binding; recombinant FGF22 thermal shift, SYPRO orange fluorescence; percent of sucrose octasulfate shift, DMSO zero; 1.5% of 340,000 active; activity (Tm shift, normalised), % at 9.99 µM; Q9HCT0; AID 651658;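 active means mean Tm shift, scaled 0 neutral to 100 positive control, at about 1.3% or above, every replicate too, limit read from the data; inconclusive means no clear call, values can overlap the other calls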
AF4-AF9 inh: inhibitors of human MLL-AF4/AF9 interaction. inhibition, % at 10 µM. P42568. 0.47% of 350,000 active. AlphaScreen, biotin-AF4 peptide binding to FLAG-AF9. AID 651704;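 active means every replicate reaching a set inhibition limit, whatever the replicate mean, cut at about 25% in these data; inconclusive means mean inhibition reaches that limit but some replicates miss it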
ERp5 block: ERp5 (human) disulfide isomerase inhibition. Q15084. ERp5 insulin aggregation, absorbance 650 nm, 90 min. inhibition, % at 9.99 µM. 0.05% of 350,000 active;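 active means mean replicate inhibition above about 25%, with every replicate also reaching it, limit read from the data, passing the limit was not always enough; inconclusive means only one of those two criteria met; inactive means neither criterion met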
FN deposit inh: fibronectin deposition inhibition | AH1F fibroblasts, Alexa488-fibronectin deposition fluorescence, overnight | inhibition, % at 12.6 µM | 0.086% of 350,000 active | AID 743247;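 active means mean inhibition across replicates of 30% or more, regardless of how many single replicates reach that level; inconclusive means mean under 30% yet at least half of replicates reach 30%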
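Schedule: 1 h cell adhesion before compound, then overnight fibronectin incubation; test system: AH1F fibroblast monolayer depositing Alexa488-labelled fibronectin into matrix; quantity: 10000 AH1F cells per well; probe or stimulus: fluorescent fibronectin at 24 nM final; signal: fluorescence, ex 485 nm, em 525 nm; evaluation: percent inhibition as loss of matrix-bound fibronectin fluorescence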
ARNT TACC3 PPI: disrupts binding between human ARNT and TACC3 | AlphaScreen His-ARNT PAS-B/GST-TACC3 binding, luminescence; TACC3 fragment carries E629A point mutation | 0.66% of 390,000 active | inhibition, % at 9.99 µM;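 active means mean inhibition of replicates at least 50% and at least half of replicates each reaching 50%; inconclusive means half or more replicates reach 50% but mean below 50%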
PDI inh: inhibitors of human protein disulfide isomerase | PDI insulin aggregation turbidity, A650, 90 min | inhibition, % at 10 µM | P07237 | 0.052% of 350,000 active;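 active means mean inhibition across replicates of 30% or more, whatever share of single replicates reach that level; inconclusive means mean inhibition below 30% while every single replicate reaches 30%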
Target sequence (P07237 whole entry, looked up): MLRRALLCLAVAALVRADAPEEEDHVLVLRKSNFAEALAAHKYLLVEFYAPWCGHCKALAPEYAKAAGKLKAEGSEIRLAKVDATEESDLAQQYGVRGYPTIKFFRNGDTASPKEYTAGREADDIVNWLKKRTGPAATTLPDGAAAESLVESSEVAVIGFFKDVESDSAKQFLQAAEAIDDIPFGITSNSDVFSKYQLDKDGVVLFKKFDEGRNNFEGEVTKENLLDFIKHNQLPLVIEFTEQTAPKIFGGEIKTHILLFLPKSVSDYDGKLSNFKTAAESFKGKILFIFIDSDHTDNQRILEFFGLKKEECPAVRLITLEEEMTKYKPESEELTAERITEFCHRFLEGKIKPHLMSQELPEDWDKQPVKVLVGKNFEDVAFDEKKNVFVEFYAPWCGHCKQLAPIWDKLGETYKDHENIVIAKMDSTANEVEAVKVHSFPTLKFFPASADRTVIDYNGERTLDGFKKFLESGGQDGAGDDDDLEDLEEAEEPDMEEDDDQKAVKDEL
Large screens that a line does not name were inactive; ! = a repeat was not active.

CNC[C@@H]1Oc2ccc(NS(C)(=O)=O)cc2C(=O)N(C)C[C@H]1C	none (no result: FGF22 binding, AF4-AF9 inh, ERp5 block, ARNT TACC3 PPI, PDI inh)
COC(=O)c1oc2ccccc2c1NC(=O)c1ccccc1O	FGF22 binding 43.2
CSc1ncccc1C(=O)OCC(=O)NCc1ccc2c(c1)OCO2	FGF22 binding 43
C[C@@H]1CN(C)C(=O)Cc2cc(N(C)C)ccc2O[C@H]1CN(C)C(=O)OC(C)(C)C	none (no result: FGF22 binding, AF4-AF9 inh, ERp5 block, ARNT TACC3 PPI, PDI inh)
O=C1CC(c2ccccc2)=NO1	none
COCCn1c(Cc2cccn2C)nnc1SCC(=O)NCc1ccc2c(c1)OCO2	FGF22 binding 43.7
CO[C@H]1CN(C)C(=O)c2cc(NC(=O)Nc3ccc(Cl)c(Cl)c3)ccc2OC[C@@H](C)NC[C@@H]1C	FN deposit inh 32! (no result: FGF22 binding, AF4-AF9 inh, ERp5 block, ARNT TACC3 PPI, PDI inh)
Cc1ccc(S(=O)(=O)Nc2ccc3c(c2)C(=O)N(C)[C@@H]2CC[C@H](CC(=O)NCCc4ccncc4)O[C@@H]2CO3)cc1	none (no result: PDI inh)
COc1ccc(CCN=C(C)C2=C(O)C(c3ccccc3)OC2=O)cc1OC (centres undefined)	FGF22 binding 43
C[n+]1c2cc(N)ccc2cc2ccc(N)cc21	ARNT TACC3 PPI 27.6!
O=C(O)C1C2C=CC(C2)C1C(=O)Nc1ccc2c(c1)OCCO2 (centres undefined)	none (no result: FGF22 binding, AF4-AF9 inh, ERp5 block, FN deposit inh)
CN(C)C(=O)[C@@H]1[C@@H](CO)[C@@H]2Cn3c(ccc(-c4ccncc4)c3=O)[C@H]1N2CC1CC1	none (no result: FN deposit inh, PDI inh)
CN(C)CCN(C(=O)c1ccc2c(c1)OCCO2)c1nc2ccc(Cl)cc2s1	ARNT TACC3 PPI 46
CCCCCCCCOC(=O)c1nc(Cl)c(Cl)c(N)c1Cl	FGF22 binding 1.5
C[C@@H]1CN([C@@H](C)CO)C(=O)c2cc(NC(=O)Nc3ccc(C(F)(F)F)cc3)ccc2O[C@H]1CN(C)C	none (no result: PDI inh)
CO[C@H]1CN(C)C(=O)c2ccc(NC(=O)c3cccc(F)c3)cc2OC[C@H](C)N(C)C[C@@H]1C	none (no result: ARNT TACC3 PPI, PDI inh)
Cc1ccccc1-n1c(C)nnc1SCC(=O)N(C)C1CCS(=O)(=O)C1 (centres undefined)	none (no result: ARNT TACC3 PPI)
COc1ccc(NC(=O)CSc2ccc(-c3ccccn3)nn2)cc1OC	FGF22 binding 43.2 (no result: ARNT TACC3 PPI)
Cc1ccc(CN2CCN(Cc3ccc(OC(C)C)cc3)CC2CCO)o1 (centres undefined)	none
CCCNC(=O)N[C@H]1C=C[C@H](CC(=O)N2CCN(C)CC2)O[C@@H]1CO	none (no result: PDI inh)
C[C@@H]1CN([C@@H](C)CO)C(=O)c2cc(NC(=O)C3CCCCC3)ccc2O[C@@H](C)CCCCO[C@@H]1CN(C)C(=O)Cc1ccccc1	none (no result: AF4-AF9 inh, ERp5 block, FN deposit inh, PDI inh)
O=c1[nH]c(-c2ccccn2)nc(C(F)(F)F)c1Br	ARNT TACC3 PPI 63
CCC(=O)N(C)C[C@@H]1Oc2ncc(C#CC(C)(C)O)cc2C(=O)N([C@@H](C)CO)C[C@H]1C	none (no result: PDI inh)
CCC(=O)N(C)C[C@H]1Oc2ncc(Br)cc2C(=O)N([C@@H](C)CO)C[C@H]1C	none (no result: PDI inh)
C/C=C/c1ccc([C@H]2[C@@H](CO)N(c3nc(-c4ccccc4)cs3)[C@H]2C#N)cc1	none (no result: PDI inh)
Cc1sc(N(C(=O)CCc2ccccc2)c2ccc(C(=O)O)cc2)nc1-c1ccccc1	none
O=C(CNC(=O)c1cccs1)N/N=C/c1ccc(O)cc1O	ARNT TACC3 PPI 70 (no result: FN deposit inh)
O=C(N/N=C/c1cc([N+](=O)[O-])ccc1Cl)c1cnccn1	FGF22 binding 43
Cc1noc(C)c1S(=O)(=O)Nc1ccc2c(c1)C(=O)N([C@@H](C)CO)C[C@H](C)[C@@H](CN(C)S(=O)(=O)c1ccc(F)cc1)O2	none (no result: FN deposit inh, ARNT TACC3 PPI, PDI inh)
C[C@H](CO)N1C[C@H](C)[C@@H](CN(C)Cc2ccc(Cl)c(Cl)c2)Oc2ccc(NS(=O)(=O)c3ccc(Cl)cc3)cc2C1=O	none (no result: FN deposit inh, PDI inh)
CC(=O)c1ccccc1NC(=O)COC(=O)c1ccccc1NC(=O)c1ccccc1	FGF22 binding 16
CCCCN(C)Cc1c(C)[nH]c2ccc(C)cc2c1=O	none (no result: FGF22 binding, AF4-AF9 inh, ERp5 block)
Cc1ccc2nc(-c3ccc(NC(=O)Cc4cccs4)cc3)[nH]c2c1	FGF22 binding 1.8 (no result: FN deposit inh)
Cc1ccc(NC(=O)c2sc(N)nc2-c2ccc([N+](=O)[O-])cc2)cc1C	none
O=C(NC1CC1)c1sc2cc(Cl)ccc2c1Cl	none
C[C@@H]1O[C@@H](O[C@@H]2C(=O)c3c(O)cc(O)cc3O[C@H]2c2ccc(O)c(O)c2)[C@H](O)[C@H](O)[C@H]1O	PDI inh 44
